Screening results as filed in PubChem BioAssay.
Rows were chosen to be rich in hits. Some 7.2% of all compounds tested hit in one or more screens of this group.
M1 ag: M1 muscarinic receptor agonists, primary screen, CHO-M1 cells, Fluo-4 calcium, agonist mode. Muscarinic acetylcholine receptor M1. Fluo-4 calcium fluorescence; active compounds read high. B-score at 10 µM. actives 3% (n = 64,000). AID 626, 2007;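 active = fluorescence rise, raw or as B-score row- and column-corrected plate score, outside the 99.7% band of its plate's samples, either direction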
HEK293 NFkB inh: inhibitors of PMA/ionomycin-induced NF-kB reporter, primary screen, antigen receptor NF-kB inhibitor project, cell-based, HEK-293 luciferase reporter, luminescence. HEK-293 NF-kB luciferase reporter. inhibition, % at 3 µM. actives 0.21% (n = 62,000);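 active = inhibition above the mean of all tested compounds plus 3 SD, cut at about 40% in these data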;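 note: 0% = stimulated DMSO wells and 100% = 10 µM reference inhibitor 5653914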
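Reagent: PMA plus ionomycin mix as NF-kB-activating stimulus. Assay system: NF-kB luciferase reporter HEK-293 cells. Technique: luminescence from luciferase substrate reagent. Incubation: 1 h compound pre-incubation, 16 h PMA/ionomycin at 37 °C. Benchmarks: DMSO only as uninhibited control, 10 µM reference inhibitor as full inhibition. Repeats: tested once.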
M1 antag: antagonists of rat M1 muscarinic receptor; B-score at 10 µM; CHO-M1 cells, Fluo-4 calcium, ACh EC80 antagonist mode; active compounds read low; actives 3.4% (n = 64,000); Muscarinic acetylcholine receptor M1 (Rattus norvegicus), P08482;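 active = calcium fluorescence response, raw or row-and-column corrected B-score, differing from the plate sample mean either way at a set confidence level, mostly lower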
DAT uptake mod: changed hDAT dopamine uptake under cocaine IC80, either direction, primary screen, cocaine antagonist project, cell-based, LLC-PK1 hDAT, [14C]-dopamine uptake, MLSMR; B-score at 10 µM; LLC-PK1 hDAT cells, [14C]-dopamine uptake with cocaine IC80; actives deviate in either direction; actives 1.3% (n = 110,000);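 active = Z score or B-score, a plate-position-corrected score, falls beyond the plate's 99.7% confidence bounds, in either direction; inactive = both scores lie inside the 99.7% bounds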;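 note: scored against the spread of the other compound wells on the same plate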
BAP1 inh: inhibitors of BAP1 deubiquitinase, primary screen, biochemical, Ub-AMC fluorescence, kinetic. AID 436, 2006. actives 0.48% (n = 72,000). recombinant BAP1, Ub-AMC hydrolysis fluorescence kinetic; active compounds read low. calls only at 20 µM. Ubiquitin carboxyl-terminal hydrolase BAP1 (Homo sapiens), Q92560;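 active = activity remaining at or below 50% of control, provided the compound also passes the data quality filters; inactive = the rest, including low values that fail the filters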;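 note: 100% = DMSO wells rate and 0% = substrate alone blank rate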
Target sequence (Q92560 whole entry, looked up): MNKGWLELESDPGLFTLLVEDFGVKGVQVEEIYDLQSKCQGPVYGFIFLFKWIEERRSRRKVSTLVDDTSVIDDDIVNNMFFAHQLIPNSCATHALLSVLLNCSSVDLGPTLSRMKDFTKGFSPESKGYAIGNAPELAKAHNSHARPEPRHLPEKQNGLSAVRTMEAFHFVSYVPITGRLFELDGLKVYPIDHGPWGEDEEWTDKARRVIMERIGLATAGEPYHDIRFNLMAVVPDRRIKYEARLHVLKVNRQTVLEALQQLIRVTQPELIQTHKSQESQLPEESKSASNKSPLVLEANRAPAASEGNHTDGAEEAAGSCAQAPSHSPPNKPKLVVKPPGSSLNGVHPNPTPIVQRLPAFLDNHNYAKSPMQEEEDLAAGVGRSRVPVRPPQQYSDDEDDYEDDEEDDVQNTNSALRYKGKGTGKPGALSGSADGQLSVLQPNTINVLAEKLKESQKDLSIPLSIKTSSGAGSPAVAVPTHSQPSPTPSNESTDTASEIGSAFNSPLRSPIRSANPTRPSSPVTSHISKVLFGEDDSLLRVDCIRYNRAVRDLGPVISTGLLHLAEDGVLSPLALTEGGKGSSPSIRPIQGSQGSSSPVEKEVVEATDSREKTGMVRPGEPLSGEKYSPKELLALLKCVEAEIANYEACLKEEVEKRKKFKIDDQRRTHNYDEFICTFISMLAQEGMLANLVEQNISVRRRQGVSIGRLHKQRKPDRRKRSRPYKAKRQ
D1 allo mod: D1 CRE-luciferase signal change, two-sided – cell-based, HEK293 D1, dopamine EC30, D1 allosteric modulator project, primary screen | actives 5.9% (n = 58,000) | dopamine EC30 potentiation; actives deviate in either direction | B-score at 10 µM;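 active = luminescence count or its row- and column-corrected plate score outside the 99.7% band of the plate's sample wells, on either side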
* marks the source's active call; other numbers are inactive results; i = inactive; nt = no result shown.

SMILES	M1 ag	HEK293 NFkB inh	M1 antag	DAT uptake mod	BAP1 inh	D1 allo mod
Cc1cc(C)nc(SC2=CS(=O)(=O)c3ccccc32)n1	-0.0034	22	-0.21	-7.7*	i	1.8
O=C(c1ccc2ncsc2c1)N1CCN(c2ccc(O)cc2)CC1	nt	nt	nt	0.72	nt	nt
CC(=O)c1sc(NC(=O)C2COc3ccccc3O2)nc1C (stereo not given)	-0.51	-12	-0.18	-0.5	i	-8.5*
COc1cc(OC)c2c(-c3ccccc3)cc(=O)oc2c1C(CC(=O)N1CCCC1)c1ccc2c(c1)OCO2 (stereo not given)	nt	nt	nt	2.1*	nt	nt
Cc1cc(C)cc(Oc2ccccc2C=O)c1	nt	nt	nt	0.037	nt	nt
COCCNC(=O)c1ccccc1NC(=O)COc1ccccc1	-1.1	8	2.1*	-0.41	i	2.3
CCOc1ccc(N=C2SC(C(=O)Nc3ccc(C(=O)O)cc3)CC(=O)N2C)cc1 (stereo not given)	nt	nt	nt	nt	i	nt
Nc1ncnc2c1ncn2[C@@H]1O[C@H](CO)[C@@H](O)[C@H]1O	13*	nt	-0.35	-0.055	i	1.9
CCOC(=O)CNC(=O)CSc1ncnc2c1cnn2-c1ccccc1	-1.2	12	-0.94	-0.049	i	-0.86
CCC1(C)Cc2c(sc3nc(SCC(=O)O)n(-c4ccccc4)c(=O)c23)CO1 (stereo not given)	nt	nt	nt	nt	i	nt
COCCCNS(=O)(=O)c1ccc2c3c(cccc13)C(=O)S2	0.65	13	-0.38	-0.48	nt	0.34
Cc1cc(-n2c(C)cc(C(=O)CN3C(=O)NC4(CCCCC4)C3=O)c2C)no1	0.48	17	1.7*	0.033	i	-0.36
COc1ccc(S(=O)(=O)N2CCCC(C(=O)O)C2)cc1 (stereo not given)	-0.88	nt	-0.078	nt	nt	-2.6*
Cc1c(C(=O)Nc2ccc(Cl)cc2)c2ccccn2c1C(=O)c1ccccc1	nt	nt	nt	-9.5*	nt	nt
COc1cc2c(cc1NC(=O)CN(C)Cc1nc3ccccc3c(=O)[nH]1)oc1ccccc12	2	6	1.3	1.1	i	-2.7*
Cn1nc(-c2ccc(C(=O)Nc3cccc(Cl)c3)cc2)c2ccccc2c1=O	nt	nt	nt	-1*	nt	nt
Cc1cccc(Nc2ncc([N+](=O)[O-])cc2[N+](=O)[O-])n1	nt	nt	nt	nt	i	nt
Cc1oc2ccc(NS(=O)(=O)c3cccc([N+](=O)[O-])c3)cc2c1C(=O)OC(C)C	nt	nt	nt	nt	i	nt
O=C(Nc1nc2ccccc2s1)C(=O)Nc1nc2ccccc2s1	nt	nt	nt	nt	i	nt
CCOC(=O)C1CCN(c2ncnc3c2cnn3-c2ccc(Cl)cc2)CC1	-0.58	nt	0.082	nt	i	nt
O=C(c1ccco1)N(Cc1ccc([N+](=O)[O-])cc1)c1ccc(Br)cc1	nt	nt	nt	2.9*	nt	nt
Cc1cc(C)n2nc(-c3sccc3-n3cccc3)cc2n1	nt	nt	nt	-2.6*	nt	nt
Cc1ccc(C23CC4CC(CC(Cl)(C4)C2)C3)cc1N	nt	nt	nt	nt	i	nt
COC(=O)CN1C(c2ccc(O)cc2)Nc2ccc(Br)cc2C1c1ccccc1 (stereo not given)	nt	nt	nt	nt	i	nt
COc1c(C)cccc1C(=O)Nc1ccc(N2CCN(S(C)(=O)=O)CC2)cc1	0.16	-10	0.04	-7.9*	i	-0.0028
SMILES	M1 ag	HEK293 NFkB inh	M1 antag	DAT uptake mod	BAP1 inh	D1 allo mod
Cc1ccccc1N(CC(=O)N/N=C/c1cc(C)n(-c2ccccc2C)c1C)S(C)(=O)=O	nt	nt	nt	-2.7*	nt	nt
CCOC(=O)c1cc(CC)sc1NC(=O)c1ccc(N2CCN(CC)CC2)c([N+](=O)[O-])c1	nt	nt	nt	nt	i	nt
CCCn1c(=O)c(C(=O)NCc2ccccn2)c(O)c2ccccc21	0.0084	19	-0.065	0.63	i	3.9
CCOc1ccc(NC(=O)COc2cccc(C)c2)c([N+](=O)[O-])c1	nt	nt	nt	nt	i	nt
CCC1(COC(NC(=O)c2cccnc2)(C(F)(F)F)C(F)(F)F)COC1	-0.054	13	-0.85	0.62	i	-7*
Cc1cc(C(=O)O)cc(S(=O)(=O)N2CCOCC2)c1C	-0.018	7	1.4	0.2	i	-0.6
Cn1c(=O)c2c(nc(SCCN3CCOCC3)n2Cc2ccc(F)cc2)n(C)c1=O	0.34	12	0.81	1.7	i	1.2
Cn1c(=O)[nH]c(=O)c2c1nc(Br)n2Cc1ccccc1F	-0.82	20	0.86	-0.42	i	4.2
O=C(Cn1c(=O)oc2ccccc21)c1ccccc1	0.0042	19	0.46	-0.78	i	-2.6*
CCOC(=O)CSc1nnc2n(Cc3ccccc3)c(=O)c3c4c(sc3n12)CCC4	-0.77	nt	-0.077	-1.5*	i	nt
c1ccc(N2CCN(c3nc4ccccc4n4cnnc34)CC2)cc1	nt	nt	nt	-0.64	nt	nt
CCOc1cccc(C(=O)Nc2ccccc2N2CCN(C(=O)C(C)C)CC2)c1	0.49	2	-0.5	-9.1*	i	-0.28
N=C1c2ccccc2CN1CC(=O)c1ccc2c(c1)OCCO2	nt	nt	nt	nt	i	nt
O=C(Nc1ccc(NC(=O)C2CCCCC2)cn1)c1ccco1	0.018	3	-0.0023	0.75	i	-3.2*
Cc1nc2ccc3nc(NC(=O)c4ccc(S(=O)(=O)N(C)c5ccccc5)cc4)sc3c2s1	nt	nt	nt	nt	i	nt
CCOCCn1c(CN2CCN(c3cccc(Cl)c3)CC2)nc2c1c(=O)n(C)c(=O)n2C	-0.18	11	-0.26	1.1	i	0.26
COc1ccc(C)cc1NC(=O)CNC(=O)Cn1ccc2ccccc2c1=O	0.51	25	0.052	-9*	i	0.28
COc1ccc(C(=O)N2CCC(n3c(C)nc4cc(F)ccc43)CC2)cc1OC	0.24	19	-0.33	2.8*	i	1.3
CCCCC(O)(CCN1CCOCC1)c1ccc(Cl)cc1 (stereo not given)	nt	nt	nt	-1.8	nt	nt
O=C(NC1=NC2CCCCC2N1)c1ccccc1 (stereo not given)	0.053	-29	0.16	-0.0009	i	-5.4*
COC(=O)c1nn(-c2ccccc2)ccc1=O	nt	nt	nt	-1.6	nt	nt
Cc1ccc(OC(=O)c2cccc(C(=O)Oc3ccc(C)cn3)n2)nc1	0.55	9	0.8	-8*	nt	0.14
COc1ccc(NS(=O)(=O)c2cccc3c2C(=O)c2ccccc2C3=O)cc1	nt	nt	nt	nt	i	nt
O=S1(=O)C=C(SCCN2CCCCC2)c2ccccc21	-1.1	-2	0.17	-0.053	i	0.1
